Reference: ChEMBL document CHEMBL4257532, “Synthesis and antitumoral activity of novel analogues monastrol-fatty acids against glioma cells” (Medchemcomm, 2018)
Calls of active or inactive are those of the source. The calls are words filed in the database; no cut-off is given here.

What was measured:
C6 [1] = assay: Antiproliferative activity against rat C6 cells at 5 to 50 uM after 48 hrs by Neubauer chamber method; assay type: functional, cell-based
Method in brief: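 C6 rat glioma cells (ATCC) grown in DMEM/10% FBS with penicillin/streptomycin and Fungizone at 37 °C, 5% CO2. Plated at 5 × 10^3 cells/well and treated 48 h with 5, 10, 25 or 50 μM, dissolved in DMSO. Vehicle control was 1% DMSO. Cells then trypsinized and aliquots counted in a Neubauer chamber. ANOVA with Tukey post-test versus control.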

C6 [2] = assay: Cytotoxicity against rat C6 cells assessed as reduction in cell viability at 5 uM after 48 hrs by MTT assay relative to control; assay type: functional
Method in brief: (§1)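 C6 rat glioma cells in DMEM/10% FBS at 37 °C, 5% CO2. Seeded at 1 × 10^4 cells/well and exposed 48 h to 5–50 μM in DMSO, with a 1% DMSO vehicle control. MTT added at 0.5 mg/mL final for 60 min at 37 °C. Formazan dissolved in DMSO and read at 492 nm. Viability expressed as % of control. IC50 by linear regression of % inhibition against log concentration.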

C6 [3] = assay: Cytotoxicity against rat C6 cells assessed as reduction in cell viability after 48 hrs by MTT assay; assay type: functional, cell-based; conditions: for IC50: C6, 48 h; method in brief: as §1
C6 [4] = assay: Potency index, ratio of monastrol-palmitic acid IC50 to compound IC50 for cytotoxicity against rat C6 cells; assay type: functional
C6 [5] = assay: Cytotoxicity against rat C6 cells assessed as reduction in cell viability at 10 uM after 48 hrs by MTT assay; assay type: functional, cell-based; method in brief: as §1

Row | SMILES | Activity (C6 [1]) | Activity (C6 [2]) | IC50 (C6 [3]) | Ratio IC50 (C6 [4]) | Activity (C6 [3]) | Activity (C6 [5])
1 | CCCCCCCCCCCCCCCC1=C(C(=O)OC)C(c2cccc(O)c2)NC(=O)N1 (stereo not drawn) | Active | Active | 79.4 µM |  |  | 
2 | CCCCCCCCCCCCCCCCCC1=C(C(=O)OC)C(c2cccc(O)c2)NC(=O)N1 (stereo not drawn) | Active | Active | 21.8 µM |  |  | 
3 | CCCCCCCC/C=C\CCCCCCCC1=C(C(=O)OC)C(c2cccc(O)c2)NC(=S)N1 (stereo not drawn) | Active |  | 38.4 µM |  |  | 
4 | CCCCCCCCCCCCCCCC1=C(C(=O)OC)C(c2cccc(O)c2)NC(=S)N1 (stereo not drawn) | Active | 50% | 5.11 µM | 2.5 | Dose-dependent effect | 
5 | CCOC(=O)C1=C(C)NC(=S)NC1c1cccc(O)c1 (stereo not drawn) [MONASTROL] | Active |  | 87.8 µM |  |  | 
6 | CCCCCCCCCCCCCCCCCC1=C(C(=O)OC)C(c2cccc(O)c2)NC(=S)N1 (stereo not drawn) | Active | 50% | 6.85 µM | 2.5 | Dose-dependent effect | 
7 | CCCCCCCC/C=C\CCCCCCCC1=C(C(=O)OC)C(c2cccc(O)c2)NC(=O)N1 (stereo not drawn) | Active |  | 166 µM |  |  | Active
